Results on two molecules are retold here after ChEMBL document CHEMBL1157015, “New isatin derivatives with antioxidant activity” (Eur J Med Chem, 2010).

What all share (format): functional
Assay [1] in a line: Antioxidant activity against ABTS radical assessed as trolox equivalent by TEAC assay. An outline of the steps:
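TEAC assay run at pH 7.4 against the ABTS radical cation. Trolox served as standard, with activity expressed relative to it.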

Assay [2] is described as follows: Antioxidant activity against hydroperoxyl radical assessed as resorcinol equivalent by Briggs-Rauscher method. An outline of the steps: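 Briggs–Rauscher oscillating reaction run at acidic pH (ca. 2), using resorcinol as standard. Activity is expressed relative to resorcinol from the inhibitory phase of the oscillations.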
A short description of assay [3]: Antioxidant activity against hydroperoxyl radical assessed as inhibition time at 3.71 uM by Briggs-Rauscher method. An outline of the steps: (§1)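 Briggs–Rauscher oscillating reaction run under acidic conditions (pH ca. 2). Read-out is the inhibitory phase induced in the oscillations.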
Assay [4] in a line: Antioxidant activity against hydroperoxyl radical assessed as inhibition time at 2.97 uM by Briggs-Rauscher method. Summed up:
as §1

Assay [5] in a line: Antioxidant activity against hydroperoxyl radical assessed as inhibition time at 2.25 uM by Briggs-Rauscher method. Summed up:
as §1

Assay [6] in a line: Antioxidant activity against hydroperoxyl radical assessed as inhibition time at 3.34 uM by Briggs-Rauscher method. An outline of the steps: as §1
Assay [7] in a line: Antioxidant activity against hydroperoxyl radical assessed as inhibition time at 1.48 uM by Briggs-Rauscher method. An outline of the steps:
as §1

The source made the active and inactive calls. The rule behind the calls is not given here.

`COc1ccc(OC)c(NC(=O)C(=O)c2ccccc2NC(C)=O)c1`: the outcome in assay [1] and in assay [2] was inactive.

Consider `COc1cc(C2(c3cc(OC)c(N)cc3OC)C(=O)Nc3ccccc32)c(OC)cc1N`, for which the TIME in assay [3] stood at 0.296 h; in assay [4], 0.24 h; in assay [5] it was 0.216 h; in assay [6], 0.269 h; in assay [7] it was 0.154 h. The Activity in assay [1] stood at 1.4 mM; in assay [2], 1.28 µM.
